First the molecules themselves.
B1: tRNA (parent)
chain: GUUCCGUUGGCGUAAUGGUAACGCGUCUCCCUCCUAAGGAGAAGACUGCGGGUUCGAGUCCCGUACGGAACG

Fewer inactive variants are shown than the library holds.

Variants of B1 are the subject of this data set. Nature of the data set: yeast fitness relative to wild type (ratio to wild type); higher = fitter; tRNA-Arg(CCU), competitive growth, 37 C, YPD. A digest of the protocol:
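Genotype frequency changes were the basis for Darwinian fitness relative to wild type. The frequencies came from 100-nucleotide paired-end sequencing of gene amplicons from the start population and each end population of pooled yeast strains with tRNA-Arg(CCU) gene variants at the native locus. Competition ran in YPD at 37°C for 24 hours in six replicates, genotypes needed ≥ 100 starting reads, and estimates < 0.5 were set to 0.5.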
For GUUCCGUUGGCGUAAUGGUAACGCGUCUUCCUCCUAAGGAGAACACUGCGGGUUCGUGUCCCGUACGGAACG [C29U G44C A57U], the yeast fitness stood at 0.635.
Under GUUCCGUUGGCGUAAUGGUAACGCGUCUUCCUCCUAAGGAGAAGACUGCGGGUUCGAGUCCCGUACGACACG [C29U G68A A69C] stands at most 0.5; under GUUCCGUUGGCGUAAUGGUAACGCGUCUUCCUCCUAAGGAGAACACUGCGGGUUCGAGUCCCGUACGGAACG [C29U G44C], 0.825.
The same measure for GUUCCGUUGGCGUAAUGGUAACGCGUCUUCCUCCUAAGGACAAGACUGCGGGUUCAAGUGCGGUACGGAACG [C29U G41C G56A C60G C62G]: at most 0.5; for GUUCCGUUGGCGUAAUGGUAACGCGUCUUCCUCCUAACGAGAAGACUGCGGGUUCGAGUCCCGCACGGAACG [C29U G38C U64C]: at most 0.5.
Under GUUCCGUUGGCGUAAUGGUAACGCGUCUUCCUCCUAAGGAGAAGACUGCGCGUUCGAGUCCCGUACAGAACG [C29U G51C G67A] stands at most 0.5; under GUUCCGUUGGCGUAAUGGUAACGCGUCUUCCUCCCAAGGAGUAGACUGCGGGUUCGAGUCUCGUAAGGAACG [C29U U35C A42U C61U C66A], at most 0.5.
Consider GUUCCGUUGGCGUAAUGGUAACGCGUCUUCCUCCAAACGAGAAGUCUGCGGGUUCGAGCCCCGUACGGAACG [C29U U35A G38C A45U U59C], for which the yeast fitness was at most 0.5.
With GUUCCGUUGGCGUAAUGGUAACGCGUCUUCCUCCUAAGGAGAAGACUGCGGGUUCGAGUCCCGUACUGUACG [C29U G67U A69U], the yeast fitness is at most 0.5.
GUUCCGUUGGCGUAAUGGUAACGCGUCUUCCACCUAAGGAGAAGACUGCGGGUUCGAGUCCCGUACGGUACG [C29U U32A A69U]: the yeast fitness was determined as 0.6.
As for GUUCCGUUGGCGUAAUGGUAACGCGUCUUCCUCCUAAGGAGAAGACUCCGGGUUCGAGUCCCGUUCGGAACG [C29U G48C A65U], the yeast fitness was at most 0.5.
Take GUUCCGUUGGCGUAAUGGUAACGCGUCUUCCUCCUAAGGAGAAGACUGCGGGUUCGACUCCCGUACGAAACG [C29U G58C G68A]: the yeast fitness was at most 0.5.
Under GUUCCGUUGGCGUAAUGGUAACGCGUCUUCCUCCAAAGGAGAAGACUGCGGGUUCGAGUCGCGUACGGAACG [C29U U35A C61G] stands at most 0.5; under GUUCCGUUGGCGUAAUGGUAACGCGUCUUCCUCCUAACAAGAAGACUGCGGGUUCGAGUCCCGUGAAGAACG [C29U G38C G39A A65G C66A G67A], at most 0.5; under GUUCCGUUGGCGUAAUGGUAACGCGUCUUCCUCCUAAGGAGAAGACUGCGGGUUCGAGUCCCGUACGAAACG [C29U G68A], 0.937.
In the case of GUUCCGUUGGCGUAAUGGUAACGCGUCUUCCUCCUAAGGAGAAGACUGCGGGUUCGAGUCCCGUACGUAACG [C29U G68U], the yeast fitness was 0.803.
Under GUUCCGUUGGCGUAAUGGUAACGCGUCUUCCUCCUAAGGAAAAGCCUGCGGGUUCGAGUCCCGUACUGAACG [C29U G41A A45C G67U] stands at most 0.5; under GUUCCGUUGGCGUAAUGGUAACGCGUCUUCCUCCUAAGGACAAGACUGCGGGUUCGAGUCCCGUACGGAACG [C29U G41C], 0.776; under GUUCCGUUGGCGUAAUGGUAACGCGUCUUCCUCCCAAGGAGAAGACUGCGGGUUCGAGUCCUGUACGGAUCG [C29U U35C C62U A70U], at most 0.5.
In the case of GUUCCGUUGGCGUAAUGGUAACGCGUCUUCCUCCUAAGGAGAAGACUACGGGUUCCAGUCUCGUACGGAACG [C29U G48A G56C C61U], the yeast fitness is at most 0.5.
The same measure for GUUCCGUUGGCGUAAUGGUAACGCGUCUUCCUCCUAAGGAGAAGACUGCGGGUUCGAAUCCCGUACGGUACG [C29U G58A A69U]: 0.754; for GUUCCGUUGGCGUAAUGGUAACGCGUCUUCCUCCUAAGGAGAAGACUGCGGGUUCGAGUCCCAUACGGAUCG [C29U G63A A70U]: 0.6; for GUUCCGUUGGCGUAAUGGUAACGCGUCUUCCCCCGAAGGAGAAGACUGCGGGUUCGAGUCCCGUACGGAUCG [C29U U32C U35G A70U]: at most 0.5.
Take GUUCCGUUGGCGUAAUGGUAACGCGUCUUCCUCCCAAGGAGAAGACUGCGGGUUCGAGUCCCGUACGGAACG [C29U U35C]: the yeast fitness was found to be 0.95.
With GUUCCGUUGGCGUAAUGGUAACGCGUCUUCCUCCUAAGGAACAGACUGCCGGUUCGAGUCCCGUACGGAGCG [C29U G41A A42C G50C A70G], the yeast fitness was at most 0.5.
Under GUUCCGUUGGCGUAAUGGUAACGCGUCUUCCUCCUAAGGAGAAGACUGCGGGUUCGAGUCCCCUACGGAACG [C29U G63C] stands 0.728; under GUUCCGUUGGCGUAAUGGUAACGCGUCUUCCUCCCAAGGAGAACACUGUGGGUUCGUGUCCCAUACGGAACG [C29U U35C G44C C49U A57U G63A], at most 0.5.
Under GUUCCGUUGGCGUAAUGGUAACGCGUCUUCCCCCUAAGGAGAAGACUGCGGGUUCGAGUCCCGUACGGAACG [C29U U32C] stands 0.981; under GUUCCGUUGGCGUAAUGGUAACGCGUCUUCCUCCUAAGGAGAACACUGCGGGUUCGAGUACCGUACGGAACG [C29U G44C C60A], at most 0.5; under GUUCCGUUGGCGUAAUGGUAACGCGUCUUCCUCCUAAGGAGAAGACAGCGGGUUCGAGUCCCGUACGGAACG [C29U U47A], 0.795.
Under GUUCCGUUGGCGUAAUGGUAACGCGUCUUCCGCCUAAGGAGAUCACUGCGGGCUCGAGUCCCGUACGGAACG [C29U U32G A43U G44C U53C] stands at most 0.5; under GUUCCGUUGGCGUAAUGGUAACGCGUCUUCCUCCUAAGGAGAAGACUGCGGGUUCGACUCCCGUGCGGAACG [C29U G58C A65G], 0.61.
In the case of GUUCCGUUGGCGUAAUGGUAACGCGUCUUCCGCCUAAGGAGAUCACUGCGGGUUCGAGUCUCGUACGGAACG [C29U U32G A43U G44C C61U], the yeast fitness was 0.509.
Regarding GUUCCGUUGGCGUAAUGGUAACGCGUCUUCCUCCUAAGGAGAAGACUGCGGCUUCGAGUCCCGUACGGAACG [C29U G52C], the yeast fitness was 0.579.
Under GUUCCGUUGGCGUAAUGGUAACGCGUCUUCCUCCUAAGGAGAAGACUGCGAGUUCGAGUCCCGUACGGAACG [C29U G51A] stands 0.883.
Under GUUCCGUUGGCGUAAUGGUAACGCGUCUUCCUCCUAAGGAGAAGACUGCGGGUUCGAGUCCCGUACAGAACG [C29U G67A] stands 0.771; under GUUCCGUUGGCGUAAUGGUAACGCGUCUUCCUCCUAAGGAGAAGACUGCGGGUUCGAGUCCCGUACCGAACG [C29U G67C], 0.848; under GUUCCGUUGGCGUAAUGGUAACGCGUCUUCCCCCUAAGGAGAAGACUGCGCGUUCGAGUCCCGUACGGAACG [C29U U32C G51C], at most 0.5.
